Data taken from article PMC2582604 (Nucleic Acids Research, 2008).
Values belong to the substance of their own block, whether it stands above or below them.

Key:
Serum stability assay = format: in vitro ADME, mouse; details: 37°C
Method in brief: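 Conjugate (20 μM) incubated at 37°C in PBS with 20% mouse serum (from clotted blood of female Balb/c mice, cleared by 3 × 30 min centrifugation at 4°C). Aliquots at 0, 15, 30, 60 and 120 min were quenched in 10% dichloroacetic acid in H2O/CH3CN (50/50) and held at –20°C. Supernatant after protein pelleting was analysed by MALDI-TOF MS; cleavage sites were assigned from fragment masses, semi-quantitatively.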

HeLa pLuc705 cells [1] = test: Endocytosis inhibitor study, luciferase read-out; format: cell-based; details: 1 μM conjugate
Method in brief: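 HeLa pLuc705 cells pre-incubated 30 min in OptiMEM at 37°C with inhibitor: chlorpromazine 30 μM or K+ depletion (clathrin), nystatin 50 μM or filipin-III 5 μg ml–1 (caveolae), methyl-β-cyclodextrin 2.5 mM or EIPA 1 mM (macropinocytosis). Inhibitor levels and timings were set to spare protein synthesis. Conjugate then added to 1 μM final for 30 min. Luciferase read as in the splicing assay.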

HeLa pLuc705 cells [2] = test: Energy dependence of uptake; format: cell-based; details: 1 µM conjugate, 30 min pre-incubation, 1 h incubation, luciferase read-out
Method in brief: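 Cells pre-incubated 30 min in OptiMEM at either 37°C or 4°C. Conjugate was then added at 1 μM final and incubation continued 1 h. Read-out was luciferase in lysates, normalised to BCA protein, as in the splicing redirection assay.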

HeLa pLuc705 cells [3] = test: HeLa pLuc705 splicing redirection, luciferase upregulation; format: cell-based
Method in brief: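 HeLa pLuc705 cells were seeded at 1.75 × 10^5/well and grown overnight. Test compound was added for 4 h in OptiMEM without transfection agent, then diluted with DMEM/10% FBS for a further 20 h. Cells were washed in ice-cold PBS and lysed. Luminescence was normalised to BCA protein (550 nm) and expressed as RLU/µg protein or fold over background. Triplicates averaged.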

[4] = system: dystrophin pre-mRNA exon 23 in mdx myoblasts; test: Exon skipping after electroporation into mdx myoblasts; format: cell-based, mouse; details: 0.5 nmol electroporated into mdx myoblasts, 24 h, nested RT-PCR
Method in brief: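 H2K mdx myoblasts (undifferentiated) were grown 2 days at 33°C, 10% CO2, in 20% FBS/DMEM with interferon γ, then trypsinised. 1.5 × 10^6 cells/100 µl Nucleofector Solution V were pulsed with 0.5 nmol PNA, conjugate or sense control PNA (program T-020). Cells rested 10 min at room temperature in OptiMEM, then cultured 24 h on gelatin at 33°C. Total RNA underwent one-step RT-PCR then nested PCR; 2% agarose gel.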

[5] = system: aberrant β-globin intron 705 site in HeLa pLuc705 cells; test: HeLa pLuc705 splicing redirection, RT-PCR analysis; format: cell-based; details: RT-PCR assay
Method in brief: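 HeLa pLuc705 cells were treated with increasing conjugate concentrations as in the luciferase assay (4 h OptiMEM, then 20 h with added serum medium). Total RNA was extracted from the leftover lysate after luciferase and protein measurement. RT-PCR products were separated on 2% agarose and gels scanned to quantify aberrant versus correctly spliced RNA. EC50 of splicing redirection was taken from the dose series.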

Substance: (R-Ahx-R)3IHILFQNdRRMKWHKBC [Pip2b–PNA705]
- stability to serum proteolysis (Serum stability assay; 20 μM conjugate, PBS with 20% mouse serum, 1 h, MALDI-TOF MS): predominantly stable for 1 h
- effect of EIPA on luciferase expression (HeLa pLuc705 cells [1]; EIPA 1 mM (macropinocytosis)): no effect
- inhibitory effect of fillipin-III on luciferase expression (HeLa pLuc705 cells [1]; fillipin-III 5 μg ml–1 (caveolae)): 36%
- effect of methyl-β-cyclodextrin on luciferase expression (HeLa pLuc705 cells [1]; methyl-β-cyclodextrin 2.5 mM (macropinocytosis)): increased luciferase expression
- inhibitory effect of nystatin on luciferase expression (HeLa pLuc705 cells [1]; nystatin 50 μM (caveolae)): 12%
- uptake mechanism from splicing redirection activity at 37°C and 4°C (HeLa pLuc705 cells [2]): energy-dependent uptake mechanism
- activity compared to RXR4–PNA705 (HeLa pLuc705 cells [3]; HeLa pLuc705, absence of transfection or permeabilization agent): 3- to 4 fold

Substance: (R-Ahx-R)3IdKILFQNdRRMKWHKBC [Pip2a–PNA705]
- uptake mechanism from splicing redirection activity at 37°C and 4°C (HeLa pLuc705 cells [2]): energy-dependent uptake mechanism

Substance: sense control PNA: sense 20-mer PNA control sequence AGGTAAGCCGAGGTTTGGCC (all peptide nucleic acid (PNA))
- exon skipping after electroporation [4]: no exon skipping

- EC50 improvement relative to R6Pen–PNA [5]: about 2 fold
Substance: (RXR)3-IKILFQN-R|RMKWKKC [Pip1–PNA705]
- time to full cleavage in 20% mouse serum (Serum stability assay; 20 μM conjugate, PBS with 20% mouse serum, MALDI-TOF MS): ≤ 1 h
- major serum proteolytic cleavage site (Serum stability assay; 20% mouse serum, fragment masses by MALDI-TOF MS): between amino acids R17 and R18
- uptake mechanism from splicing redirection activity at 37°C and 4°C (HeLa pLuc705 cells [2]): energy-dependent uptake mechanism
- fold increase in luminescence compared to R6Pen–PNA705 (HeLa pLuc705 cells [3]; at similar concentrations, HeLa pLuc705 luciferase assay): two to three times
